Tests used:
Cavia porcellus = assay: Methacholine challenge test was performed on guinea pigs by administration of compound at 25 mg/kg perorally; assay type: functional; details: route oral
Procedure, shortened: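 Hartley guinea pigs, six per treatment, dosed orally at 25 mg/kg 15 min before challenge. Exposed for 10 min to 0.1% methacholine chloride aerosol from two nebulizers in a closed chamber, air pressure 10 lb/in.². Time from aerosol onset to collapse recorded and averaged ± S.E.M. Non-collapsing animals removed at 10 min and scored 10.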

Canis familiaris [1] = organism: Canis familiaris; assay: Pulmonary selectivity measured as the ratio of salivation and bronchospasm; assay type: functional, Canis lupus familiaris, Bronchiole
Procedure, shortened: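 Pilocarpine-infused dog model measuring pulmonary resistance and salivary output under cumulative iv doses (1–10,000 μg/kg). ID50 for each response by log dose–response linear regression. Selectivity = ID50 for salivation inhibition divided by ID50 for bronchospasm inhibition. Most compounds tested in one dog.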

Canis familiaris [2] = organism: Canis familiaris; assay: Inhibition of dog salivation by 50% of control value.; assay type: functional; details: Canis lupus familiaris; read-out: ID50 (the source's name)
Procedure, shortened: (§1)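 Dogs with femoral vein cannulated; respiratory rate, heart rate and arterial pressure monitored. Bunolol 0.5 mg/kg iv given 30 min before pilocarpine nitrate infusion (0.2 mg/kg/h) to induce bronchospasm and salivation. Saliva collected from catheterized Wharton's duct every 5 min. Cumulative iv doses 1–10,000 μg/kg given every 5 min. ID50 by linear regression of log cumulative dose vs % inhibition. Mostly one dog per compound.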

Canis familiaris [3] = organism: Canis familiaris; assay: Compound dose for inhibiting dog cholinergic bronchoconstriction by 50% of control value.; assay type: functional; details: Canis lupus familiaris, Lung; read-out: ID50 (the source's name); procedure, shortened: as §1

| Structure (SMILES) | Collapse time (Cavia porcellus) | Ratio (Canis familiaris [1]) | ED50 (Canis familiaris [2]) | ED50 (Canis familiaris [3]) |
| --- | --- | --- | --- | --- |
| CC(C)c1ccc2c3c(c(=O)oc2c1)CN(CCN1CC2CCC(CC2)C1)CC3 | 6.2 min | 0.61 | 0.128 mg/kg | 0.209 mg/kg |
| Cc1cc2oc(=O)c3c(c2cc1C)CCN(CC(C)N1CCCCC1)C3 (stereo not drawn) | 7.7 min | 3.9 | 1.16 mg/kg | 0.3 mg/kg |
| COc1cc2oc(=O)c3c(c2cc1OC)CCN(CC(C)N1CCCCC1)C3 (stereo not drawn) | 10 min | 1.3 | 0.168 mg/kg | 0.129 mg/kg |
| COc1cc2oc(=O)c3c(c2cc1OC)CCN(CC(C)N1CCOCC1)C3 (stereo not drawn) | 10 min |  |  |  |
| COc1cc2oc(=O)c3c(c2cc1OC)CCN(CCN1CCCCCC1)C3 | 4 min |  |  |  |
| CC(CN1CCc2c(c(=O)oc3ccccc23)C1)N(C)C (stereo not drawn) | 10 min | 21.6 |  |  |
| CCN(CC)C(C)CN1CCc2c(c(=O)oc3cc(OC)ccc23)C1 (stereo not drawn) | 10 min | 1.2 | 0.046 mg/kg | 0.038 mg/kg |
| CCN(C)C(C)CN1CCc2c(c(=O)oc3cc(OC)c(OC)cc23)C1 (stereo not drawn) | 6 min | 0.82 | 0.111 mg/kg | 0.135 mg/kg |
| CCCN(C)C(C)CN1CCc2c(c(=O)oc3cc(C)ccc23)C1 (stereo not drawn) | 5.4 min | 1.6 | 0.304 mg/kg | 0.192 mg/kg |
| Cc1ccc2c3c(c(=O)oc2c1)CN(CC(C)N1CCCCC1)CC3 (stereo not drawn) | 9.7 min | 2.7 | 0.108 mg/kg | 0.04 mg/kg |
| Cc1cc2oc(=O)c3c(c2cc1C)CCN(CC(C)N1CCCC1)C3 (stereo not drawn) | 8.2 min | 2.2 | 0.699 mg/kg | 0.315 mg/kg |
| Cc1cc2oc(=O)c3c(c2cc1C)CCN(CCN1CC2CCC(CC2)C1)C3 | 5.1 min | 0.6 | 0.223 mg/kg | 0.372 mg/kg |
| COc1ccc2c3c(c(=O)oc2c1)CN(CCN1CCOCC1)CC3 | 6.1 min | 0.63 | 0.714 mg/kg | 1.14 mg/kg |
| COc1ccc2c3c(c(=O)oc2c1)CN(CCN1CCCC1)CC3 | 9.1 min | 3 | 0.735 mg/kg | 0.246 mg/kg |
| COc1ccc2c3c(c(=O)oc2c1)CN(CCN1CC2CCC(CC2)C1)CC3 | 6 min | 3 | 0.104 mg/kg | 0.035 mg/kg |
| COc1cc2oc(=O)c3c(c2cc1OC)CCN(CCN1C(C)(C)CCCC1(C)C)C3 | 2.8 min |  |  |  |
| CC(CN1CCc2c(c(=O)oc3ccccc23)C1)N1CCCCC1 (stereo not drawn) | 10 min | 5.8 | 0.219 mg/kg | 0.038 mg/kg |
| COc1cc2oc(=O)c3c(c2cc1OC)CCN(CCN1CCCCC1)C3 | 4.9 min |  |  |  |
| CCN(CC)C(C)CN1CCc2c(c(=O)oc3ccccc23)C1 (stereo not drawn) | 10 min | 6.9 |  |  |
| CCCN(CC)C(C)CN1CCc2c(c(=O)oc3ccccc23)C1 (stereo not drawn) | 6.4 min | 0.88 | 0.97 mg/kg | 1.11 mg/kg |
| COc1cc2oc(=O)c3c(c2cc1OC)CCN(CC(C)N1CCCCCC1)C3 (stereo not drawn) | 1.7 min |  |  |  |
| CCCN(CCC)CCN1CCc2c(c(=O)oc3cc(OC)ccc23)C1 | 7 min | 2 | 0.855 mg/kg | 0.428 mg/kg |
| COc1ccc2c3c(c(=O)oc2c1)CN(CC(C)N(C)C)CC3 (stereo not drawn) | 10 min | 1.1 | 0.027 mg/kg | 0.025 mg/kg |
| COc1cc2oc(=O)c3c(c2cc1OC)CCN(CCN1CC2CCCC(C2)C1)C3 | 6.6 min |  |  | 0.119 mg/kg |
| CCCN(CC)C(C)CN1CCc2c(c(=O)oc3cc(C)ccc23)C1 (stereo not drawn) | 7.6 min | 1.6 | 0.182 mg/kg | 0.116 mg/kg |

| Structure (SMILES) | Collapse time (Cavia porcellus) | Ratio (Canis familiaris [1]) | ED50 (Canis familiaris [2]) | ED50 (Canis familiaris [3]) |
| --- | --- | --- | --- | --- |
| COc1cc2oc(=O)c3c(c2cc1OC)CCN(CC(C)N(C)C)C3 (stereo not drawn) | 5.2 min | 4.5 |  |  |
| CN1[C@@H]2CC[C@H]1C[C@@H](OC(=O)C(CO)c1ccccc1)C2 (stereo partly drawn) [ATROPINE] |  | 0.46 | 0.0032 mg/kg | 0.007 mg/kg |
| COc1ccc2c3c(c(=O)oc2c1)CN(CCN1CC2CCC1CC2)CC3 | 10 min | 1.6 | 0.102 mg/kg | 0.063 mg/kg |
| CCNC(C)CN1CCc2c(c(=O)oc3cc(OC)c(OC)cc23)C1 (stereo not drawn) | 1.7 min |  |  |  |
| COc1cc2oc(=O)c3c(c2cc1OC)CCN(CC(C)N1CCCC1)C3 (stereo not drawn) | 10 min | 1.4 | 0.023 mg/kg | 0.017 mg/kg |
| CCN(CC)C(C)CN1CCc2c(c(=O)oc3cc(C)ccc23)C1 (stereo not drawn) | 6.6 min | 4.6 |  |  |
| COc1ccc2c3c(c(=O)oc2c1)CN(CCN1CCCCC1)CC3 | 9.5 min | 0.69 | 0.141 mg/kg | 0.205 mg/kg |
| CCNC(C)CN1CCc2c(c(=O)oc3ccccc23)C1 (stereo not drawn) | 10 min | 5.9 |  |  |
| COc1ccc2c3c(c(=O)oc2c1)CN(CCN(C)C)CC3 | 1.9 min |  |  |  |
| CCOc1cc2oc(=O)c3c(c2cc1OCC)CCN(CC(C)N1CCCCC1)C3 (stereo not drawn) | 10 min | 1.5 | 0.194 mg/kg | 0.126 mg/kg |
| CCN(C)C(C)CN1CCc2c(c(=O)oc3cc(C)ccc23)C1 (stereo not drawn) | 8.8 min | 2.2 |  |  |
| CCc1ccc2c3c(c(=O)oc2c1)CN(CCN1CC2CCC(CC2)C1)CC3 | 6.8 min | 0.55 | 0.041 mg/kg | 0.074 mg/kg |
| COc1ccc2c3c(c(=O)oc2c1)CN(CCN1CC2CCCC(C2)C1)CC3 | 7.3 min | 0.15 | 0.154 mg/kg | 1.03 mg/kg |
| CCCN(CC)C(C)CN1CCc2c(c(=O)oc3cc(OC)ccc23)C1 (stereo not drawn) | 10 min | 0.47 | 0.027 mg/kg | 0.058 mg/kg |
| CCN(C)C(C)CN1CCc2c(c(=O)oc3cc(OC)ccc23)C1 (stereo not drawn) | 9.1 min | 1.5 | 0.023 mg/kg | 0.015 mg/kg |
| O=c1oc2ccccc2c2c1CN(CCN1CC3CCC(CC3)C1)CC2 | 5.2 min | 0.08 | 0.068 mg/kg | 0.849 mg/kg |
| CCNC(C)CN1CCc2c(c(=O)oc3cc(OC)ccc23)C1 (stereo not drawn) | 7.5 min | 2.6 | 0.227 mg/kg | 0.086 mg/kg |
| Cc1ccc2c3c(c(=O)oc2c1)CN(CC(C)N1CCCC1)CC3 (stereo not drawn) | 8.7 min | 2.3 | 0.226 mg/kg | 0.1 mg/kg |
| CCN(CC)C(C)CN1CCc2c(c(=O)oc3cc(OC)c(OC)cc23)C1 (stereo not drawn) | 7.8 min | 3.5 |  |  |
| COc1cc2oc(=O)c3c(c2cc1OC)CCN(CCN1CC2CCC1CC2)C3 | 7.6 min | 1 | 0.14 mg/kg | 0.137 mg/kg |
| CCCN(C)C(C)CN1CCc2c(c(=O)oc3cc(OC)c(OC)cc23)C1 (stereo not drawn) | 2.5 min |  |  |  |
| Cc1ccc2c3c(c(=O)oc2c1)CN(CC(C)N(C)C)CC3 (stereo not drawn) | 10 min | 3.7 |  |  |
| COc1cc2oc(=O)c3c(c2cc1OC)CCN(CCCN1CCCCC1)C3 | 1.6 min |  |  |  |
| CCN1CCCC1CN1CCc2c(c(=O)oc3cc(OC)c(OC)cc23)C1.Cl.Cl (stereo not drawn) | 2.8 min |  |  |  |
| CCCN(CC)C(C)CN1CCc2c(c(=O)oc3cc(OC)c(OC)cc23)C1 (stereo not drawn) | 3.7 min |  |  |  |
